Experimental data gathered from unrelated publications.
Each line is one published result; the experiments were not run side by side.
Target: Serine/threonine-protein kinase OSR1 (OXSR1, Homo sapiens, UniProt O95747)

Structure (SMILES) | test | setting | measurement | result
CO[C@@H]1[C@H](N(C)C(=O)c2ccccc2)C[C@H]2O[C@]1(C)n1c3ccccc3c3c4c(c5c6ccccc6n2c5c31)C(=O)NC4 | enzyme activity, inhibitor | 1 µM | inhibition | 24%
C[C@H]1CC[C@H](n2c3cnccc3c3cnc(Nc4ccc5c(n4)CCN(C(=O)CO)C5)nc32)CC1 | cell-free assay | 1 µM | remaining signal | 100%
CC(C)S(=O)(=O)c1ccc2nccc(Nc3ccc4sc(C5CCCC5)nc4c3)c2c1 | enzyme activity, inhibitor | 1 µM | activity vs control | 108%
Cc1ccc(NC(=O)c2ccnc(C(F)(F)F)c2)cc1-c1cc(OCCO)nc(N2CCOCC2)c1 | binding | 1 µM | remaining binding | 89%
Cc1cc(O)c(-c2ccc([C@@H](C)CN(C)C)cc2)c2c1[nH]c(=O)c1sccc12 | enzyme activity, inhibitor | 0.1 µM | inhibition | 6.5%
C=CC(=O)N1CCC([C@@H]2CCNc3c(C(N)=O)c(-c4ccc(Oc5ccccc5)cc4)nn32)CC1 | enzyme activity, inhibitor | 1 µM | inhibition | 0%
C#Cc1cc(-c2cc(Nc3nc(N[C@@H](C)c4ccc(F)cn4)ncc3Cl)n[nH]2)ccc1C=O | enzyme activity, inhibitor | 0.2 µM | inhibition | 18.2%
CCCCC(=O)Nc1ccc(-c2ccc3ncn(CCC)c(=O)c3c2)cn1 | binding, competition with immobilised ligand | 0.5 µM | remaining binding | 100%
